Measured values reported in ChEMBL document CHEMBL1123248, “Chiral DNA gyrase inhibitors. 1. Synthesis and antimicrobial activity of the enantiomers of 6-fluoro-7-(1-piperazinyl)-1-(2'-trans-phenyl-1'-cyclopropyl)-1, 4-dihydro-4-oxoquinoline-3-carboxylic acid” (1986).
Values after ≈ are worked out from the molar mass of the structure shown.

Key:
Type in all cases: functional
[1] = tested on: Klebsiella aerogenes; assay: The compound was tested for its antimicrobial activity against Enterobacter aerogenes ATCC 13048 (Ea) strain.
Method in brief: (§1)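 MIC by twofold serial agar dilution in brain-heart infusion agar.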

[2] = tested on: Escherichia coli; assay: The compound was tested for inhibition constant against DNA gyrase isolated from Escherichia coli
[3] = tested on: Escherichia coli; assay: (§2) The compound was tested for its antimicrobial activity against Escherichia coli juhl (Ec) strain.
Method in brief: (§3)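 MICs were determined by twofold agar dilution on brain-heart infusion agar.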

[4] = tested on: Klebsiella pneumoniae; assay: The compound was tested for its antimicrobial activity against Klebsiella pneumoniae 8045 (Kp) strain; method in brief: as §3
[5] = tested on: Micrococcus luteus; assay: The compound was tested for inhibition constant against DNA gyrase isolated from micrococcus luteus
[6] = tested on: Pseudomonas aeruginosa; assay: The compound was tested evaluated for its antimicrobial activity against Pseudomonas aeruginosa ( Pa(K)) strain; method in brief: as §3
[7] = tested on: Pseudomonas aeruginosa; assay: The compound was tested evaluated for its antimicrobial activity against Pseudomonas aeruginosa A5007 (Pa(5)) strain.; method in brief: as §3
[8] = tested on: Streptococcus pyogenes; assay: The compound was tested for its antimicrobial activity against Streptococcus pyogenes 930 (Sp) strain; method in brief: as §3
[9] = tested on: Staphylococcus aureus; assay: The compound was tested for its antimicrobial activity against Staphylococcus aureus CMX 68613 (Sa) strain.; method in brief: as §1
[10] = tested on: Enterococcus faecium; assay: The compound was tested for its antimicrobial activity against Streptococcus faecium ATCC 8043 (Sf) strain; method in brief: as §3
[11] = tested on: Staphylococcus epidermidis; assay: (§4) The compound was tested for its antimicrobial activity against Staphylococcus epidermidis 3519 (Se) strain; method in brief: as §1
[12] = tested on: Staphylococcus aureus; assay: The compound was tested for its antimicrobial activity against Staphylococcus aureus ATCC 6538P (Sa(A)) strain; method in brief: as §3
[13] = tested on: Acinetobacter; assay: The compound was tested for its antimicrobial activity against Acinetobacter sp. CMX 669 (A) strain; method in brief: as §3
[14] = tested on: Micrococcus luteus; assay: The compound was tested for its antimicrobial activity against Micrococcus luteus (MI) strain; method in brief: as §3
[15] = tested on: Escherichia coli; assay: as §2; method in brief: as §1; remark: listed apart in the source
[16] = tested on: Staphylococcus epidermidis; assay: The compound was tested for its antimicrobial activity against Staphylococcus epidermidis 3519 (Se) strain.; method in brief: as §1
[17] = tested on: Streptococcus pyogenes; assay: The compound was tested for its antimicrobial activity against Streptococcus pyogenes 930 (Sp) strain.; method in brief: as §1
[18] = tested on: Enterococcus faecium; assay: The compound was tested for its antimicrobial activity against Streptococcus faecium ATCC 8043 (Sf) strain.; method in brief: as §1
[19] = tested on: Acinetobacter; assay: The compound was tested for its antimicrobial activity against Acinetobacter sp. CMX 669 (A) strain.; method in brief: as §1
[20] = tested on: Pseudomonas aeruginosa; assay: The compound was tested evaluated for its antimicrobial activity against Pseudomonas aeruginosa ( Pa(K)) strain.; method in brief: as §1
[21] = tested on: Escherichia coli; assay: The compound was tested for its antimicrobial activity against Escherichia coli juhl (Ec) strain; method in brief: as §3
[22] = tested on: Klebsiella pneumoniae; assay: microbe, parasite or virus in culture
[23] = tested on: Staphylococcus aureus; assay: The compound was tested for its antimicrobial activity against Staphylococcus aureus CMX 68613 (Sa) strain; method in brief: as §3
[24] = tested on: Klebsiella aerogenes; assay: The compound was tested for its antimicrobial activity against Enterobacter aerogenes ATCC 13048 (Ea) strain; method in brief: as §3
[25] = tested on: Pseudomonas aeruginosa; assay: The compound was tested evaluated for its antimicrobial activity against Pseudomonas aeruginosa A5007 (Pa(5)) strain; method in brief: as §1
[26] = tested on: Staphylococcus epidermidis; assay: as §4; method in brief: as §3; remark: listed apart in the source
[27] = Pseudomonas aeruginosa, read-out: MIC
[28] = Streptococcus pyogenes, read-out: MIC
[29] = Enterococcus faecium, ATCC 8043, read-out: MIC
[30] = Staphylococcus aureus, ATCC 6538P, read-out: MIC
[31] = Escherichia coli, read-out: MIC
[32] = Staphylococcus aureus, read-out: MIC
[33] = Klebsiella aerogenes, ATCC 13048, read-out: MIC

Row | MIC [4] | MIC [7] | MIC [13] | MIC [14] | Compound | MIC [1] | Ki ([2]; Escherichia coli) | Ki ([5]; Micrococcus luteus) | MIC [6, 27] | MIC [8, 28] | MIC [9] | MIC [10, 29] | MIC [11] | MIC [12, 30] | MIC [16] | MIC [21, 31] | Ki [5] | MIC [23, 32] | MIC [24, 33] | MIC [25] | MIC [26] | also measured
1 | 3.1 mg/L (≈ 7.61 µM) | > 50 mg/L | 6.2 mg/L (≈ 15.2 µM) | 0.39 mg/L (≈ 0.957 µM) | O=C(O)c1cn(C2C[C@@H]2c2ccccc2)c2cc(N3CCNCC3)c(F)cc2c1=O (stereo partly specified) | 12.5 mg/L (≈ 30.7 µM) | 12.1 mg/L (≈ 29.7 µM) | 9.6 mg/L (≈ 23.6 µM) | 100 mg/L (≈ 245 µM) | 0.78 mg/L (≈ 1.91 µM) | 0.78 mg/L (≈ 1.91 µM) | 1.56 mg/L (≈ 3.83 µM) | 1.56 mg/L (≈ 3.83 µM) | 0.78 mg/L (≈ 1.91 µM) | – | – | – | – | – | – | – | MIC [3]: 12.5 mg/L (≈ 30.7 µM)
2 | – | > 100 mg/L | 100 mg/L (≈ 245 µM) | – | O=C(O)c1cn(C2C[C@H]2c2ccccc2)c2cc(N3CCNCC3)c(F)cc2c1=O (stereo in doubt; 5) | – | 14.2 mg/L (≈ 34.9 µM) | – | 100 mg/L (≈ 245 µM) | 3.1 mg/L (≈ 7.61 µM) | – | 6.2 mg/L (≈ 15.2 µM) | – | 3.1 mg/L (≈ 7.61 µM) | 3.1 mg/L (≈ 7.61 µM) | 50 mg/L (≈ 123 µM) | 38 mg/L (≈ 93.3 µM) | 3.1 mg/L (≈ 7.61 µM) | 50 mg/L (≈ 123 µM) | – | – | MIC [22]: 12.5 mg/L (≈ 30.7 µM); MIC [6]: 100 mg/L (≈ 245 µM)
3 | 6.2 mg/L (≈ 15.2 µM) | – | 25 mg/L (≈ 61.4 µM) | 0.39 mg/L (≈ 0.957 µM) | O=C(O)c1cn(C2C[C@H]2c2ccccc2)c2cc(N3CCNCC3)c(F)cc2c1=O (stereo in doubt; 14) | – | – | – | – | – | – | – | – | – | – | – | 13.7 mg/L (≈ 33.6 µM) | – | – | > 100 mg/L | 1.56 mg/L (≈ 3.83 µM) | MIC [21]: 25 mg/L (≈ 61.4 µM); Ki [2]: 15.2 mg/L (≈ 37.3 µM); MIC [8]: 1.56 mg/L (≈ 3.83 µM); MIC [23]: 1.56 mg/L (≈ 3.83 µM); MIC [10]: 3.1 mg/L (≈ 7.61 µM); MIC [12]: 1.56 mg/L (≈ 3.83 µM); MIC [24]: 50 mg/L (≈ 123 µM)

Further lines, the compound ahead of its results:

Row | Compound | MIC [4] | MIC [7] | MIC [13] | MIC [14] | MIC [1] | Ki ([2]; Escherichia coli) | Ki ([5]; Micrococcus luteus) | MIC [6, 27] | MIC [8, 28] | MIC [9] | MIC [10, 29] | MIC [11] | MIC [12, 30] | MIC [16] | MIC [21, 31] | Ki [5] | MIC [23, 32] | MIC [24, 33] | MIC [25] | MIC [26] | also measured
4 | O=C(O)c1cn(-c2ccccc2)c2cc(N3CCNCC3)c(F)cc2c1=O | – | 0.78 mg/L (≈ 2.12 µM) | – | – | 0.39 mg/L (≈ 1.06 µM) | – | – | – | – | 0.39 mg/L (≈ 1.06 µM) | – | – | 0.39 mg/L (≈ 1.06 µM) | 1.56 mg/L (≈ 4.25 µM) | – | – | – | – | – | – | MIC [15]: 0.2 mg/L (≈ 0.544 µM); MIC [17]: 1.56 mg/L (≈ 4.25 µM); MIC [18]: 12.5 mg/L (≈ 34 µM); MIC [19]: 0.78 mg/L (≈ 2.12 µM); MIC [20]: 1.56 mg/L (≈ 4.25 µM)
5 | O=C(O)c1cn(C2CC2)c2cc(N3CCNCC3)c(F)cc2c1=O [CIPROFLOXACIN] | – | – | 3.1 mg/L (≈ 9.36 µM) | 1.56 mg/L (≈ 4.71 µM) | – | 0.9 mg/L (≈ 2.72 µM) | 38 mg/L (≈ 115 µM) | 0.05 mg/L (≈ 0.151 µM) | 0.39 mg/L (≈ 1.18 µM) | – | 0.39 mg/L (≈ 1.18 µM) | – | 0.2 mg/L (≈ 0.604 µM) | – | – | – | 0.2 mg/L (≈ 0.604 µM) | 0.05 mg/L (≈ 0.151 µM) | 0.1 mg/L (≈ 0.302 µM) | 0.2 mg/L (≈ 0.604 µM) | –
6 | CCn1cc(C(=O)O)c(=O)c2cc(F)c(N3CCNCC3)cc21 [NORFLOXACIN] | 0.1 mg/L (≈ 0.313 µM) | – | 6.2 mg/L (≈ 19.4 µM) | – | 0.2 mg/L (≈ 0.626 µM) | 1 mg/L (≈ 3.13 µM) | 72 mg/L (≈ 225 µM) | 0.39 mg/L (≈ 1.22 µM) | 3.1 mg/L (≈ 9.71 µM) | – | 0.78 mg/L (≈ 2.44 µM) | 1.56 mg/L (≈ 4.89 µM) | 0.78 mg/L (≈ 2.44 µM) | – | 0.1 mg/L (≈ 0.313 µM) | – | 0.78 mg/L (≈ 2.44 µM) | – | 0.39 mg/L (≈ 1.22 µM) | – | –
